Key:
[1] = target: intracellular HCV NS5B RdRp activity (Hepatitis C virus genotype 1b, UniProt P26663); assay: BHK-NS5B-FRLuc reporter: intracellular NS5B RdRp activity; type: cell-based; settings: 100 μM, 42 h, percent of DMSO controls
Method in brief: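 BHK cells stably expressing NS5B and carrying a bicistronic (+)FLuc-(−)UTR-RLuc reporter were grown in DMEM with 10% FBS, antibiotic-antimycotic, nonessential amino acids, 1 mg/mL G418 and […] at 37 °C and 5% CO2. Cells were seeded at 1 × 10^4 cells/well and dosed 8 h later with 100 μM test compound. Cells were lysed 42 h after treatment and read by dual luciferase. Activity is the percent reduction in RLuc/FLuc versus DMSO controls.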

[2] = test system: HCV RNA replication of genotype 1b (Huh7/Rep-Feo1b); assay: HCV 1b replicon luciferase reporter assay; type: cell-based, Hepatitis C virus genotype 1b; settings: Huh7/Rep-Feo1b cells, 100 μM, 42 h
[3] = test system: Huh7.5 cells; assay: Cell viability in parental Huh7.5 cells by MTS assay; type: cell-based; settings: 100 μM, 42 h
Method in brief: (§1)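 Cytotoxicity was run in parallel with the HCV replicon assays, using parental Huh7.5 cells at 37 °C and 5% CO2. Cells were seeded at 1 × 10^4 cells/well and exposed 8 h later to test compound at 100 μM or to matching DMSO for 42 h. Viability was read by the colorimetric MTS assay.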

[4] = test system: HCV RNA replication of genotype 2a (Huh7.5-FGR-JC1-Rluc2A); assay: HCV 2a replicon luciferase reporter assay; type: cell-based, Hepatitis C virus genotype 2a; settings: Huh7.5-FGR-JC1-Rluc2A cells, 100 μM, 42 h
[5] = test system: BHK-NS5B-FRLuc reporter cells; type: cell-based; settings: 100 μM, 42 h, firefly luciferase versus DMSO controls
[6] = Cell viability in parental Huh7.5 cells by MTS assay; type: cell-based; settings: human, parental Huh7.5 cells, Huh7.5 Cytotoxicity (%)
Method in brief: as §1

Chain of intracellular HCV NS5B RdRp activity (P26663 2420-3010): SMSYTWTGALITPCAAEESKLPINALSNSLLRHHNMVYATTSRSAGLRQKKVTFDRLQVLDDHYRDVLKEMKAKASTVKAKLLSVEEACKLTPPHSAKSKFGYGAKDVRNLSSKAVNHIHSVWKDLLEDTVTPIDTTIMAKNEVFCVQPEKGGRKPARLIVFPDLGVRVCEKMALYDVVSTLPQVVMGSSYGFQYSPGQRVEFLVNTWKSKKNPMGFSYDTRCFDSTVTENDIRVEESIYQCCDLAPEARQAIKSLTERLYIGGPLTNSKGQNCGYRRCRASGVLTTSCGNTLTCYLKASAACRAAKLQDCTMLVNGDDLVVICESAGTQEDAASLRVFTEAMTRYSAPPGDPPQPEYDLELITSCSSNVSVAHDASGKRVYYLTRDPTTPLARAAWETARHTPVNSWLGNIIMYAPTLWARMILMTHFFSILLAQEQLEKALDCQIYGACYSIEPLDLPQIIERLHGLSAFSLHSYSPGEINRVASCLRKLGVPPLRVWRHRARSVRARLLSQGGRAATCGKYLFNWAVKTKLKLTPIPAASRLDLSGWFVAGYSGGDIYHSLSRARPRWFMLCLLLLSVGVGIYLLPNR

2-[[5-(4-Fluorophenyl)-1,3,4-thiadiazol-2-yl]imino]-5-(2,6-dimethoxybenzylidene)-1,3-thiazolidin-4-one [Compound 17]
BHK-NS5B FR Luc Inhibition (%) [1]: 7.0 ± 1.8% | 1b Replicon reporter Inhibition (%) [2]: 51.2 ± 6.3% | Huh7.5 Cytotoxicity (%) [3]: 13.9 ± 1.6% | 2a Replicon reporter Inhibition (%) [4]: 50.4 ± 5.2%

2-[[5-(4-Fluorophenyl)-1,3,4-thiadiazol-2-yl]imino]-5-(4-nitrobenzylidene)-1,3-thiazolidin-4-one [Compound 16]
BHK-NS5B FR Luc Inhibition (%) [1]: no inhibition and n.i | BHK-NS5B FR Luc Cytotoxicity (%) [5]: 73.7 ± 8.6% | 1b Replicon reporter Inhibition (%) [2]: 87.7 ± 1.4% | Huh7.5 Cytotoxicity (%) [3]: 63.0 ± 4.4% | 2a Replicon reporter Inhibition (%) [4]: 93.2 ±1.7%

Nc1nnc(-c2ccc(F)cc2)s1 [Compound 3, 2-Amino-5-(4-fluorophenyl)-1,3,4-thiadiazole]
BHK-NS5B FR Luc Cytotoxicity (%) [5]: 0.0%

Nc1nnc(-c2ccc(Cl)cc2)s1 [Compound 4, 2-Amino-5-(4-chlorophenyl)-1,3,4-thiadiazole]
BHK-NS5B FR Luc Inhibition (%) [1]: did not inhibit and n.i.

O=C(CCl)Nc1nnc(-c2ccc(F)cc2)s1 [Compound 5, 2-Chloro-N-[5-(4-fluorophenyl)-1,3,4-thiadiazol-2-yl]acet-amide]
1b Replicon reporter Inhibition (%) [2]: near complete inhibition | cytotoxicity at 42 h, 100 µM [6]: > 70% | 2a Replicon reporter Inhibition (%) [4]: near complete inhibition

O=C(CCl)Nc1nnc(-c2ccc(Cl)cc2)s1 [Compound 6, 2-Chloro-N-[5-(4-chlorophenyl)-1,3,4-thiadiazol-2-yl]acet-amide]
1b Replicon reporter Inhibition (%) [2]: near complete inhibition | cytotoxicity at 42 h, 100 µM [6]: > 70% | 2a Replicon reporter Inhibition (%) [4]: near complete inhibition

O=C1CS/C(=N/c2nnc(-c3ccc(F)cc3)s2)N1 [Compound 7, 2-[[5-(4-Fluorophenyl)-1,3,4-thiadiazol-2-yl]imino]-1,3-thiazolidine-4-one]
BHK-NS5B FR Luc Cytotoxicity (%) [5]: 0.0%

O=C1N/C(=N\c2nnc(-c3ccc(F)cc3)s2)S/C1=C\c1c(F)cccc1Cl [Compound 12, 2-[[5-(4-Fluorophenyl)-1,3,4-thiadiazol-2-yl]imino]-5-(2-chloro-6-fluoro-benzylidene)-1,3-thiazolidin-4-one]
1b Replicon reporter Inhibition (%) [2]: near complete inhibition | cytotoxicity at 42 h, 100 µM [6]: > 70% | 2a Replicon reporter Inhibition (%) [4]: near complete inhibition

O=C1N/C(=N\c2nnc(-c3ccc(F)cc3)s2)S/C1=C\c1ccc(Cl)cc1Cl [Compound 14, 2-[[5-(4-Fluorophenyl)-1,3,4-thiadiazol-2-yl]imino]-5-(2,4-dichlorobenzylidene)-1,3-thiazolidin-4-one]
BHK-NS5B FR Luc Inhibition (%) [1]: n.i

O=C1N/C(=N\c2nnc(-c3ccc(F)cc3)s2)S/C1=C\c1c(Cl)cccc1Cl [Compound 15, 2-[[5-(4-Fluorophenyl)-1,3,4-thiadiazol-2-yl]imino]-5-(2,6-dichlorobenzylidene)-1,3-thiazolidin-4-one]
1b Replicon reporter Inhibition (%) [2]: near complete inhibition | cytotoxicity at 42 h, 100 µM [6]: > 70% | 2a Replicon reporter Inhibition (%) [4]: near complete inhibition

O=C1N/C(=N\c2nnc(-c3ccc(Cl)cc3)s2)S/C1=C\c1ccc(F)cc1 [Compound 20, 2-[[5-(4-Chlorophenyl)-1,3,4-thiadiazol-2-yl]imino]-5-(4-fluorobenzylidene)-1,3-thiazolidin-4-one]
BHK-NS5B FR Luc Inhibition (%) [1]: no inhibition and n.i

O=C1N/C(=N\c2nnc(-c3ccc(Cl)cc3)s2)S/C1=C\c1c(F)cccc1Cl [Compound 21, 2-[[5-(4-Chlorophenyl)-1,3,4-thiadiazol-2-yl]imino]-5-(2-chloro-6-fluoro-benzylidene)-1,3-thiazolidin-4-one]
BHK-NS5B FR Luc Inhibition (%) [1]: n.i. | 1b Replicon reporter Inhibition (%) [2]: n.i. | cytotoxicity at 42 h, 100 µM [6]: 0% | 2a Replicon reporter Inhibition (%) [4]: n.i.

O=C1N/C(=N\c2nnc(-c3ccc(Cl)cc3)s2)S/C1=C\c1ccccc1Cl [Compound 22, 2-[[5-(4-Chlorophenyl)-1,3,4-thiadiazol-2-yl]imino]-5-(2-chlorobenzylidene)-1,3-thiazolidin-4-one]
BHK-NS5B FR Luc Inhibition (%) [1]: n.i. | 1b Replicon reporter Inhibition (%) [2]: n.i. | cytotoxicity at 42 h, 100 µM [6]: 0% | 2a Replicon reporter Inhibition (%) [4]: n.i.

O=C1N/C(=N\c2nnc(-c3ccc(Cl)cc3)s2)S/C1=C\c1ccc(Cl)cc1Cl [Compound 23, 2-[[5-(4-Chlorophenyl)-1,3,4-thiadiazol-2-yl]imino]-5-(2,4-dichlorobenzylidene)-1,3-thiazolidin-4-one]
BHK-NS5B FR Luc Inhibition (%) [1]: n.i. | 1b Replicon reporter Inhibition (%) [2]: n.i. | cytotoxicity at 42 h, 100 µM [6]: 0% | 2a Replicon reporter Inhibition (%) [4]: n.i.

O=C1N/C(=N\c2nnc(-c3ccc(Cl)cc3)s2)S/C1=C\c1c(Cl)cccc1Cl [Compound 24, 2-[[5-(4-Chlorophenyl)-1,3,4-thiadiazol-2-yl]imino]-5-(2,6-dichlorobenzylidene)-1,3-thiazolidin-4-one]
1b Replicon reporter Inhibition (%) [2]: near complete inhibition | cytotoxicity at 42 h, 100 µM [6]: > 70% | 2a Replicon reporter Inhibition (%) [4]: near complete inhibition

COc1cccc(OC)c1/C=C1\S/C(=N/c2nnc(-c3ccc(Cl)cc3)s2)NC1=O [Compound 25, 2-[[5-(4-Chlorophenyl)-1,3,4-thiadiazol-2-yl]imino]-5-(2,6-dimethoxy-benzylidene)-1,3-thiazolidin-4-one]
1b Replicon reporter Inhibition (%) [2]: near complete inhibition | cytotoxicity at 42 h, 100 µM [6]: > 70% | 2a Replicon reporter Inhibition (%) [4]: near complete inhibition

Source: article PMC4004375 (European journal of medicinal chemistry, 2013)
